UHRF1 MBD2 ctr: blocks human UHRF1 binding to methylated DNA. UHRF1 binding to methylated oligo, TR-FRET. inhibition, % at 4.4 µM. Q96T88. hit rate 0.75% among 370,000; in the data active = inhibition above about 21%;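 note: UHRF1 SRA domain binding a hemimethylated CpG hairpin DNA probe; 0% = median of test compound wells and 100% = reference inhibitor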
LEDGF integ inh: blocks HIV-1 LEDGF/p75-dependent DNA integration. TR-FRET IN-LEDGF/p75 DNA integration, Eu/Cy5. inhibition, % at 3.7 µM. hit rate 0.64% among 370,000. AID 743269;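 active = inhibition above the screen-wide mean plus 3 SD, cut at about 13% in these data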;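 note: signal is the Cy5 over europium emission ratio at 671 and 618 nm; 0% = plate median of compound wells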
SIAE primary: human SIAE inhibition, primary screen | hit rate 0.69% among 370,000 | Q9HAT2 | inhibition, % at 9.66 µM | AID 1053197 | SIAE FP-Rh probe binding, fluorescence polarization;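 active = inhibition above a cutoff: mean of compounds within the control limits plus 3 SD of those, cut at about 17% in these data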;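 note: 0% = plate median of compound wells and 100% = probe without SIAE protein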
TDP2 absorb: blocks human TDP2 phosphodiesterase activity | inhibition, % at 12.8 µM | hit rate 0.34% among 370,000 | O95551 | AID 720702 | recombinant TDP2, T5PNP hydrolysis, p-nitrophenol absorbance 415 nm;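 active = inhibition above the mean of all tested compounds plus 3 SD, set per campaign, cut at about 25% in these data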;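 note: 0% = DMSO with enzyme and 100% = buffer with substrate but no TDP2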
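System: recombinant human TDP2 / Amount: 120 nM TDP2 per well / Also added: 5 mM T5PNP chromogenic substrate / Doses: 12.8 µM single point, 1% DMSO / Incubation: 2 h at 37 °C / Detection: p-Nitrophenol epi absorbance / Evaluation: % inhibition relative to enzyme-containing and enzyme-free wells / Repeats: singlicate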
PRMT1 FP inh: PRMT1 (human) inhibition, primary screen; Q99873; inhibition, % at 2.79 µM; AID 652257; hit rate 1.3% among 370,000; recombinant PRMT1, activity-based probe fluorescence polarization;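 active = inhibition above about 21% made by adding two undisclosed values, limit read from the data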
MBD2 inh: blocks human MBD2 binding to methylated DNA; Q9UBB5; TR-FRET, MBD2 binding to methylated oligonucleotide; inhibition, % at 4.4 µM; hit rate 0.31% among 370,000; in the data active = inhibition above about 13%
Starred values were filed as active, the others as inactive. Compounds with a hit are over-represented: about 3.3% of the library has one in this group of screens.

SMILES	UHRF1 MBD2 ctr	LEDGF integ inh	SIAE primary	TDP2 absorb	PRMT1 FP inh	MBD2 inh
C[C@H]1[C@@H](OC(=O)NCc2ccco2)CC[C@@]23CCCN2C(=O)CCC[C@@H]13	3	5	8	2	6	-1
CC(=O)O[C@H]1[C@H](OC(C)=O)C[C@]2(OC(C)=O)C[C@H]1OC2=O	6	3	-2	-10	6	8
N=c1n(CC(=O)c2cccs2)c2ccccc2n1Cc1ccccc1	25*	-4	9	13	1	0
CN(CC(=O)Nc1cccc(F)c1)CC(=O)Nc1cccc2ccccc12	2	6	-5	-18	1	-5
CN1CCc2cccc3c2C1Cc1ccc(O)c(O)c1-3 (stereo not given)	2	3	6	2	47*	-4
COC(=O)[C@H](CC(C)C)N(CCCc1cn(Cc2ccccc2)nn1)S(=O)(=O)c1ccc(F)cc1Br	0	3	-9	-4	0	0
CCN(CC)C(=O)CC[C@H]1CC[C@]2(CCCN(Cc3ccc(N(C)C)cc3)C2)O1	-2	-5	4	5	-1	1
O=C(NCCc1c[nH]c2ccccc12)[C@H](Cc1c[nH]c2ccccc12)NC1(C(=O)NC2CCCCC2)CCCCCCC1	16	7	-2	-5	-4	11
CCOC(=O)N1CCN(C(=O)C2CCN(C(=O)c3ccccc3C)CC2)CC1	2	-1	-23	1	91*	2
CC(C)[C@@H]1C(=O)N[C@H](Cc2cn(S(=O)(=O)c3ccccc3)c3ccccc23)C(=O)N1C	1	-3	-6	9	0	-1
O=C(O)c1cc(Nc2cc(Cl)c3nonc3c2[N+](=O)[O-])ccc1O	-4	1	1	-13	65*	-16
COc1ccc(Cc2c(-c3ccc(OC)c(OC)c3)nc3ccc(C)cn23)c(C)c1	24*	-1	6	-1	3	7
O=C(c1cccc(NS(=O)(=O)c2cccc(F)c2)c1)N1CCCC1	21*	-4	-5	14	1	4
CCCN1CCCCC(NC(=O)c2ccccc2OC)C1=O (stereo not given)	1	-3	4	4	1	1
CCOc1ccccc1NC(=O)C1C2C=CC(O2)C1C(=O)O (stereo not given)	-1	5	3	7	23*	0
CC(=O)c1ccc(OCc2cc([N+](=O)[O-])cc3c2OCOC3)cc1	23*	4	-7	3	2	-2
O=C(CCC(=O)Nc1ccc(Cl)cc1Cl)N/N=C/c1ccc([N+](=O)[O-])o1	-3	10	14	-2	24*	-10
Cc1cnc(C(=O)OCC(=O)N2CCC(C)CC2)cn1	-4	-1	2	4	-1	0
COc1ccc(S[C@]2(C(=O)N(C)C)CC(=O)N(C(=O)CCc3ccccc3)[C@@H]2c2ccc(OC)cc2)cc1	6	-2	-5	-10	12	-2
O=C(NC12CC3CC(CC(C3)C1)C2)c1ccc(-c2cccc(Cl)c2)o1	21*	2	-8	-2	4	8
S=C(N/N=C/c1ccc2ncccc2c1)Nc1ccccc1	32*	0	-2	1	8	-1
CCOC(=O)[C@]12CCCC=C1N(CCCOC)C(=O)[C@@H]2CC(=O)N1CCSCC1	-2	10	-5	-1	-5	1
CN(C)CCN1C(=O)CCC2(C)C1=CCC1C2CCC2(C)C1CCC2(C)O (stereo not given)	80*	-1	8	6	-4	-2
Cc1ccccc1NC(=O)CSc1nnc(-c2cc(-c3ccccc3)n[nH]2)n1N	0	5	-1	0	-2	-3
CCOC(=O)C(=O)Nc1cc(C)on1	22*	8	1	45*	-3	7
SMILES	UHRF1 MBD2 ctr	LEDGF integ inh	SIAE primary	TDP2 absorb	PRMT1 FP inh	MBD2 inh
COc1cc(F)c(S(=O)(=O)N2CCCN(S(=O)(=O)c3cccc(N)c3)CC2)c(F)c1	0	0	-5	13	-2	5
Cn1c(=O)c(=O)n(C)c2cc(S(=O)(=O)N3CCN(CCO)CC3)ccc21	0	-1	2	5	0	-5
N#C/C(=C\c1c[nH]c2ccccc12)C(N)=O	-10	-2	-6	-2	-3	-6
C/C(=N\NC(=O)c1ccccc1C)c1ccc(NC(=O)c2cccs2)cc1	39*	-1	-4	-1	-1	-1
COc1ccc2cc(CN(CCc3ccccc3)Cc3nnnn3Cc3ccco3)c(=O)[nH]c2c1	-3	7	-2	-6	22*	-4
O=C(Nc1ccc2c(c1)OCCO2)NC1(C(F)(F)F)Oc2ccccc2O1	-1	-3	4	-6	9	-5
CC(C)(C)CC(C)(C)NCC(=O)Nc1c2c(nc3ccccc13)CCC2	27*	-1	-4	12	0	4
CC(NS(=O)(=O)c1cn(C)c(=O)n(C)c1=O)c1ccccc1 (stereo not given)	24*	1	4	6	9	9
Cc1nc(N)sc1-c1csc(Nc2ccccn2)n1	-3	2	2	5	23*	-5
COC(=O)C1=C(C)N(Cc2ccc(C(F)(F)F)cc2)C(=NCc2ccc(C(F)(F)F)cc2)NC1c1ccc(F)cc1 (stereo not given)	-3	0	0	-1	2	-1
S=C(Nc1ccc(Oc2ccc(NC(=S)NC3CCCCC3)cc2)cc1)NC1CCCCC1	-6	-3	-31	10	-1	-4
COC(=O)C1C(c2ccc(OC)c(OC)c2)NC(c2ccc(OC)c(OC)c2)C(C(=O)OC)S1(=O)=O (stereo not given)	23*	10	-5	0	-2	8
COC(=O)[C@]12C[C@H](CC(=O)NCCc3ccccc3OC)C(=O)N(Cc3ccc(Cl)cc3Cl)C1=C[C@H](C(C)(C)C)O[C@@H]2C	-3	0	11	2	2	3
O=C(O)c1cc(-c2c[nH]c3ccccc23)nc2ccc3ccccc3c12	21*	1	-3	5	4	1
CCOc1nc(C)cc(C)c1S(=O)(=O)c1ccc(Cl)cc1	25*	1	-3	0	1	7
COC(=O)[C@]12C[C@H](CC(=O)NCCCCc3ccccc3)C(=O)N(Cc3ccco3)C1=C[C@H](COCc1ccccc1)O[C@@H]2C	0	-1	1	-1	3	0
O=C(O)c1cccc2cc(-c3ccccc3)oc(=O)c12	2	-3	13	7	-1	0
Cc1nnc(-n2cnc3ccccc32)c2ccccc12	21*	3	2	-2	0	11
C=CCCC1CN(CC=C)S(=O)(=O)c2c(F)cccc2O1 (stereo not given)	22*	1	-2	6	2	8
O=C1NC(=O)N2CCSC2(Cc2ccccc2)N1 (stereo not given)	5	0	6	1	21*	5
